Results reported in ChEMBL document CHEMBL1123657, “Anthrapyrazole anticancer agents. Synthesis and structure-activity relationships against murine leukemias” (J Med Chem, 1987).

Assays:
[1] = system: P388; test: Optimal dose per injection in mg/kg required to inhibit growth of P388 leukemia cells in mice; format: functional, Mus musculus
How it was run: (§1)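 P388 leukemia implanted ip in mice; drug given ip on days 1 and 5 (ip/ip; D1,5), dosed in mg/kg per injection. Read-out is treated/control (T/C, %) with cures counted, reported at the optimal dose.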

[2] = system: L1210; test: Tested in vitro against murine L1210 leukemia.; format: functional, cell-based; details: Mus musculus
[3] = system: P388; test: Inhibition of P388 leukemia cells in mice, measured as percent treated to the control values with the number of 30 day survivors; format: functional, Mus musculus; how it was run: as §1
[4] = system: P388; test: Activity against P388 leukemia cells in mice, by intraperitoneal dosing and net log tumor cell kill was reported; format: functional, Mus musculus

Compound | Dose [1] | IC50 [2] | T/C [3] | Activity [4]
CN(C)CCNc1ccc2c3c(nn2Cc2ccccc2)-c2c(O)ccc(O)c2C(=O)c13.Cl | 25 mg/kg | 860 nM | 104% | -1.5
Cl.NCCNc1ccc2c3c(nn2CCNCCO)-c2c(O)ccc(O)c2C(=O)c13 | 3.12 mg/kg | 1600 nM | 197% | 4.8
CN(CCO)CCn1nc2c3c(c(NCCNCCO)ccc31)C(=O)c1c(O)ccc(O)c1-2.Cl | 12.5 mg/kg | 330 nM |  | 4.2
CN(C)CCNCCNc1ccc2c3c(nn2CCNCCO)-c2c(O)ccc(O)c2C(=O)c13.Cl | 50 mg/kg | 760 nM | 254% | >6.8
Cl.NCCNc1ccc2c3c(nn2CCN)-c2c(O)ccc(O)c2C(=O)c13 | 12.5 mg/kg | 480 nM | 221% | 5.6
CCN(CC)CCn1nc2c3c(c(NCCNC)ccc31)C(=O)c1ccccc1-2.Cl | 25 mg/kg | 27 nM | 138% | 0.7
Cl.Cn1nc2c3c(c(NCCNCCO)ccc31)C(=O)c1ccccc1-2 | 100 mg/kg | 710 nM | 136% | -0.2
CCN(CC)CCCCCCCNc1ccc2c3c(nn2CCN(CC)CC)-c2ccccc2C(=O)c13.Cl | 25 mg/kg | 630 nM | 104% | -1.5
CCN(CC)CCNc1ccc2c3c(nn2CC(O)CN(CC)CC)-c2c(O)ccc(O)c2C(=O)c13.Cl (stereo unspecified) | 100 mg/kg | 1300 nM |  | 1.2
Cl.NCCn1nc2c3c(c(NCCCNCCO)ccc31)C(=O)c1c(O)ccc(O)c1-2 | 6.25 mg/kg | 870 nM | 194% | 3.4
Cl.O=C1c2ccccc2-c2nn(CCNCCO)c3ccc(NCCO)c1c23 | 25 mg/kg | 750 nM | 139% | 0.1
CCN(CC)CCn1nc2c3c(c(NCCN4CCOCC4)ccc31)C(=O)c1ccccc1-2.Cl | 400 mg/kg | 480 nM |  | >6.8
CCN(CC)CCNc1ccc2c3c(nn2CCO)-c2c(O)ccc(O)c2C(=O)c13.Cl | 400 mg/kg | 730 nM | 190% | 4.6
Cl.NCCNCCNc1ccc2c3c(nn2CCNCCO)-c2c(O)ccc(O)c2C(=O)c13 | 25 mg/kg | 330 nM | 277% | >6.6
CN(C)CCNCCn1nc2c3c(c(NCCNCCO)ccc31)C(=O)c1c(O)ccc(O)c1-2.Cl | 50 mg/kg | 1400 nM | 226% | >6.8
Br.CCN(CC)CCn1nc2c3c(c(NCCNC)ccc31)C(=O)c1c(O)ccc(O)c1-2 | 25 mg/kg | 7400 nM |  | >7.1
Cl.NCCNc1ccc2c3c(nn2CCO)-c2c(O)ccc(O)c2C(=O)c13 | 100 mg/kg | 480 nM | 196% | 6.8
CCN(CC)CCNc1ccc2c3c(nn2CCO)-c2ccccc2C(=O)c13.Cl | 400 mg/kg | 880 nM | 145% | 0.8
CN(C)CCCn1nc2c3c(c(NCCNCCO)ccc31)C(=O)c1c(O)ccc(O)c1-2.Cl | 12.5 mg/kg | 590 nM |  | 5.4
CCN(CC)CCNc1cccc2c1C(=O)c1cccc3c1c-2nn3CCN(CC)CC.Cl | 50 mg/kg | 600 nM | 103% | -1.5
CN(C)CCn1nc2c3c(c(NCCCN)ccc31)C(=O)c1c(O)ccc(O)c1-2.Cl | 12.5 mg/kg | 540 nM | 208% | 4.7
CN(C)CCn1nc2c3c(c(NCCN)ccc31)C(=O)c1c(O)ccc(O)c1-2.Cl | 12.5 mg/kg | 220 nM | 263% | >6.6
CNCCNc1ccc2c3c(nn2CCN)-c2c(O)ccc(O)c2C(=O)c13 |  | 700 nM |  | 
CN(C)CCNCCNc1ccc2c3c(nn2CC(O)CO)-c2c(O)ccc(O)c2C(=O)c13.Cl (stereo unspecified) | 400 mg/kg | 2200 nM | 281% | 6.7
CCN(CC)CCNc1ccc2c3c(nn2CCN(CC)CC)-c2c(O)ccc(O)c2C(=O)c13.Cl | 100 mg/kg | 550 nM | 180% | 3.5
CNc1ccc2c3c(nn2CCNCCO)-c2ccccc2C(=O)c13.Cl | 200 mg/kg | 740 nM | 127% | -0.7
Cl.Cn1nc2c3c(c(NCCNCCO)ccc31)C(=O)c1c(O)ccc(O)c1-2 | 100 mg/kg | 150 nM |  | 2.9

Compound | Dose [1] | IC50 [2] | T/C [3] | Activity [4]
CN(C)CCNc1ccc2c3c(nn2CCO)-c2c(O)ccc(O)c2C(=O)c13.Cl | 200 mg/kg | 15 nM | 283% | 6.6
CCN(CC)CCNc1ccc2c3c(c4ccccc4c(O)c13)N=N2.Cl | 400 mg/kg | 1500 nM | 111% | -1.4
CN(C)CCCn1nc2c3c(c(NCCCN)ccc31)C(=O)c1c(O)ccc(O)c1-2.Cl | 25 mg/kg | 800 nM | 212% | 4
Cl.NCCn1nc2c3c(c(NCCNCCO)ccc31)C(=O)c1ccccc1-2 | 25 mg/kg | 80 nM |  | 3.7
Cl.O=C1c2ccccc2-c2nn(CCO)c3ccc(NCCNCCO)c1c23 | 25 mg/kg | 1800 nM | 125% | -0.9
CCN(CC)CCCCNc1ccc2c3c(nn2CCN(CC)CC)-c2ccccc2C(=O)c13.Cl | 25 mg/kg | 620 nM | 107% | -1.4
CN(C)CCNc1ccc2c3c(nn2CCNCCO)-c2c(O)ccc(O)c2C(=O)c13.Cl | 12.5 mg/kg | 230 nM | 250% | >6.6
CNCCn1nc2c3c(c(NCCNCCO)ccc31)C(=O)c1c(O)ccc(O)c1-2.Cl | 3.12 mg/kg | 440 nM | 324% | >6.8
CCN(CC)CCn1nc2c3c(c(NCCN4CCN(C(=O)OCc5ccccc5)CC4)ccc31)C(=O)c1ccccc1-2 |  | 390 nM |  | 
CCN(CC)CCNc1ccc2c3c(nn2CCNCCO)-c2ccccc2C(=O)c13.Cl | 12.5 mg/kg | 60 nM | 158% | 1.8
CN(C)CCCn1nc2c3c(c(NCCN)ccc31)C(=O)c1c(O)ccc(O)c1-2.Cl | 12.5 mg/kg | 200 nM | 230% | 6.6
CCN(CC)CCNc1ccc2c3c(nn2C)-c2c(O)ccc(O)c2C(=O)c13.Cl | 400 mg/kg | 450 nM | 152% | 1.3
CN(C)CCNc1ccc2c3c(nn2CCNCCO)-c2ccccc2C(=O)c13.Cl | 6.25 mg/kg | 32 nM | 174% | 3.1
CCN(CC)CCn1nc2c3c(c(NCCNCCO)ccc31)C(=O)c1ccccc1-2.Cl | 25 mg/kg | 32 nM | 169% | 2.6
CCN(CC)CCNc1ccc2c3c(nn2CCNCCO)-c2c(O)ccc(O)c2C(=O)c13.Cl | 50 mg/kg | 510 nM |  | >6.7
CCN(CC)CCn1nc2c3c(c(NCCN4CCNCC4)ccc31)C(=O)c1ccccc1-2.Cl | 25 mg/kg | 500 nM | 109% | -1.3
Cl.OCCNCCNc1ccc2c3c(c4ccccc4c(O)c13)N=N2 | 100 mg/kg | 2200 nM | 126% | -0.8
CCCCCCNc1ccc2c3c(nn2CCN(CC)CC)-c2ccccc2C(=O)c13.Cl | 200 mg/kg | 2000 nM | 110% | -1.4
Cl.NCCCNc1ccc2c3c(nn2CCCNCCO)-c2c(O)ccc(O)c2C(=O)c13 | 100 mg/kg | 1800 nM | 185% | 3.4
Cl.NCCNc1ccc2c3c(nn2CCNCCO)-c2ccccc2C(=O)c13 | 25 mg/kg | 69 nM |  | 4.4
CN(C)CCNCCNc1ccc2c3c(nn2CCN)-c2c(O)ccc(O)c2C(=O)c13.Cl | 50 mg/kg | 930 nM | 242% | 6.4
CN1CCN(c2ccc3c4c(nn3CCNCCO)-c3c(O)ccc(O)c3C(=O)c24)CC1.Cl | 12.5 mg/kg | 430 nM | 192% | 3.8
Cl.O=C1c2c(NCCNCCO)cccc2-c2nn(CCNCCO)c3cccc1c23 | 12.5 mg/kg | 390 nM | 133% | -0.3
Cl.O=C1c2c(O)ccc(O)c2-c2nn(CCNCCO)c3ccc(NCCCN(CCO)CCO)c1c23 | 100 mg/kg | 920 nM | 194% | 3.6
Cl.O=C1c2c(O)ccc(O)c2-c2nn(CCNCCO)c3ccc(NCCNCCO)c1c23 | 6.25 mg/kg | 740 nM |  | 4.6
NCCCNc1ccc2c3c(nn2CCN)-c2c(O)ccc(O)c2C(=O)c13 |  | 310 nM |  | 
CN(C)CCN(C)c1ccc2c3c(nn2CCNCCO)-c2c(O)ccc(O)c2C(=O)c13.Cl | 12.5 mg/kg | 630 nM |  | 4.9
